{"source": "BindingDB's records for doi:10.1016/j.bmc.2008.08.048", "about": "(National Institute of Diabetes and Digestive and Kidney …, 2008)", "molecular_target": "Transient receptor potential cation channel subfamily V member 1 (Rattus norvegicus, UniProt O35433)", "sequence (O35433 whole entry)": "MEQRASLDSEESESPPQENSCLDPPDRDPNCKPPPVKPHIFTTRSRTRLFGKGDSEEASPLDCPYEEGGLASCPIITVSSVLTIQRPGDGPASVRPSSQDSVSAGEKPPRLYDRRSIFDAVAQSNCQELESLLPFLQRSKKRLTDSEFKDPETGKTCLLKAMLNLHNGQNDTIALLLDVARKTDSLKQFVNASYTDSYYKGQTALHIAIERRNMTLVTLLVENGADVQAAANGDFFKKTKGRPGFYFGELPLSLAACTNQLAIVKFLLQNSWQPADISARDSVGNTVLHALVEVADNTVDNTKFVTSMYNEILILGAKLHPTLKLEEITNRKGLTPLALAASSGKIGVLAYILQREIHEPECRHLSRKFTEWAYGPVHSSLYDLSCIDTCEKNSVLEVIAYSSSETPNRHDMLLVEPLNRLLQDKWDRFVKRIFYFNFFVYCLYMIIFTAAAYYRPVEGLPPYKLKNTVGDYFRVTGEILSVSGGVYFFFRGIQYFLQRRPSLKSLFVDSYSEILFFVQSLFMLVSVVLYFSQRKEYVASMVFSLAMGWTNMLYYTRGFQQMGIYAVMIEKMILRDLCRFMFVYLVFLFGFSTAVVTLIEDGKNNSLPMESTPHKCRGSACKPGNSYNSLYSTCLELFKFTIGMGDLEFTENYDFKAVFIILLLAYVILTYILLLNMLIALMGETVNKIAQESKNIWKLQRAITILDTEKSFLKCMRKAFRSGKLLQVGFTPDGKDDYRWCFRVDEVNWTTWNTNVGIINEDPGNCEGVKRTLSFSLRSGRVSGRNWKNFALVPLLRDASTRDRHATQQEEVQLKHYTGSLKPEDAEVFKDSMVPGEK", "experiment": "Agonist-enhancing activity at TRPV1 receptor in E15 rat primary dorsal root ganglion cells assessed as capsaicin-induced 45Ca2+ influx by microplate liquid scintillation counter", "outline": "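E15 rat DRG cultures grown 5–6 days at 35°C. Uptake with capsaicin ~0.5 µM, 10 min at 20°C, 0.5 µCi/well 45Ca2+ in Tris-HBSS pH 7.5. Compound up to 50 µM, 0.2% DMSO, from 25 mM stocks. Counts normalized to in-plate capsaicin-only wells (100%, 4 wells). Variable-slope sigmoid fit gave EC50, Hill slope and ΔEmax.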"}
{"smiles": "CCOC(=O)C1=C(c2cccc(Cl)c2)N=C(C)C(C(=O)OCC)C1CC", "note": "(single isomer, unassigned; (+)) [3,5-diethyl-2-methyl-4-ethyl-6-(3-chlorophenyl)-1,4-(+)-dihydropyridine-3,5-dicarboxylate]", "values": [{"measurement": "EC50", "result": 17, "unit": "µM"}]}
